Compound activity from PubChem.
Hits are enriched below; roughly 2% of the tested compounds scored in any of these assays.
NR2E3 ag-1: NR2E3 agonists in two-hybrid cells, primary screen, cell-based, luminescence, CHO-S, Gal4-NCOR/VP16-NR2E3; Photoreceptor-specific nuclear receptor (Homo sapiens), Q9Y5X4; luciferase; inhibition of corepressor binding, % at 3.98 µM; 360,000 compounds, 0.35% hits; AID 602229, 2012;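 active means inhibition above the mean of all tested compounds plus 3 SD, cut at about 70% in these data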;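 further: higher means lower luciferase signal from less NR2E3 corepressor binding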
Target sequence (Q9Y5X4 whole entry, looked up, the tested form may be a part): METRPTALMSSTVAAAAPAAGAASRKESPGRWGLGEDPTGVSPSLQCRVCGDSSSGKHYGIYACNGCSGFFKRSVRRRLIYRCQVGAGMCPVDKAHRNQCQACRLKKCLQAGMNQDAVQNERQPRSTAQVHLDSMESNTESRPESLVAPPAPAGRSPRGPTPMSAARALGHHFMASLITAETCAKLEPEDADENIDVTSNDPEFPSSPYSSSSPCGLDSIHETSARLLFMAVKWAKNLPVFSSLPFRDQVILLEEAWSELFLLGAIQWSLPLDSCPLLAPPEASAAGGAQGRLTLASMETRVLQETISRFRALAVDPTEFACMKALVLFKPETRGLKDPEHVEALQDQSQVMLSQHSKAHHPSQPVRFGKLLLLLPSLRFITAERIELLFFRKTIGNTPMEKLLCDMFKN
GAA850 FXN act: FXN promoter activators, primary screen, cell-based, luciferase luminescence, HEK293 lucGAA850. HEK293 lucGAA850 FXN promoter luciferase reporter, 24 h; percent of 10 µM SAHA response. activation, % at 6 µM. 360,000 compounds, 0.56% hits;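 active means activation above the average of all compounds screened plus 3 SD, cutoff fixed separately per campaign, cut at about 7.5% in these data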
T cell modulator: modulators of CD8 T cell-vesicle binding, primary screen, mouse 2C CD8+ T cells, flow cytometry | 330,000 compounds, 0.068% hits | AID 2052, 2009 | 2C CD8+ T cell-vesicle binding; active compounds read low | response (vesicle binding), % at 7 µM;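 active means response, share of CD8 T cells binding vesicles, and their 90th percentile fluorescence all below set limits, cut at about 80% in these data, passing the limit was not always enough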;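 further: values below 100% mean blocked vesicle binding to the CD8+ T cells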
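Assay system – 2C mouse CD8+ T cells · Also added – QL9-loaded Drosophila micro-vesicles · Timing – Cell–vesicle co-incubation 1.5 h at 37 °C, staining 20 min on ice · Signal – flow cytometry of vesicle-bound cells · Measure – percent CD8+ FL2 mean versus row control · Controls – Peptide-free naked vesicles (low) and QL9 vesicles with 0.7% DMSO vehicle (high)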
NR2E3 ag-2: inhibitors of NR2E3-RetCOR corepressor binding, primary screen, NR2E3 agonist project, biochemical, TR-FRET, GST-NR2E3, biotin-RetCOR. Photoreceptor-specific nuclear receptor (Homo sapiens), Q9Y5X4. 1536-well. inhibition of corepressor binding, % at 4.78 µM. 320,000 compounds, 0.12% hits. AID 2300, 2010;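 active means percent inhibition above the cutoff of mean plus 3 SD of all tested compounds, set per screening campaign, cut at about 20% in these data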
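System: GST-NR2E3 and biotin-RetCOR proteins; probe or stimulus: 7 nM biotin-RetCOR; doses: compound at 4.8 µM, single dose; schedule: Compound–protein incubation for 5 h at 4 °C; detection: time-resolved FRET; read-out: percent inhibition; controls: biotin wells as high control, 0.6% DMSO wells as low control; format: 1536-well plates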
Myeloid diff 2: induction of myeloid progenitor differentiation, primary screen, cell-based, flow cytometry, MLPCN library; ER-HoxA9 myeloid progenitors, lysozyme-GFP differentiation; calls only at 10 µM; 360,000 compounds, 1% hits; AID 624256, 2012;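 active means normalized GFP-positive differentiation at or above the plate's own cutoff, the solvent-only control mean plus 3 SD; inconclusive means no clear call, values can overlap the other calls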;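 further: cells exposed to compound for four days before flow analysis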
GAA30 FXN cntr: GAA30 FXN promoter activators, confirmation, counter-screen for GAA850 frataxin promoter activator project, cell-based, luminescence, HEK293, lucGAA30, triplicate. 1,900 compounds, 66% hits. shares compounds with GAA850 FXN act. activation, % at 6 µM. HEK293 lucGAA30 FXN promoter luciferase, 24 h; DMSO = 0%, 5 µM ipriflavone = 100%;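 active means mean activation above the mean of solvent-only control wells plus 3 SD, cut at about 22% in these data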;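 further: counterscreen of GAA850 promoter hits where activity marks nonselective or luminescence artifacts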
FXN GAA850 conf: FXN GAA850 promoter activators in reporter cells, confirmation, cell-based, luminescence, HEK293 lucGAA850, triplicate; 1,900 compounds, 86% hits; shares compounds with GAA850 FXN act; HEK293 lucGAA850 FXN promoter luciferase reporter, 24 h; 100% = activation by SAHA; activation, % at 6 µM;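 active means mean activation above a set limit taken from the primary screen, cut at about 8% in these data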
A number is an active result; n = inactive; u = inconclusive; x = not tested or not shown; + = active, no number.

SMILES | NR2E3 ag-1 | GAA850 FXN act | T cell modulator | NR2E3 ag-2 | Myeloid diff 2 | GAA30 FXN cntr | FXN GAA850 conf
CCc1nc2ccc(C(=O)NCCN3CCNC3=O)cn2c1N(C)Cc1ccc(OC)cc1 | n | 14 | x | x | n | 22 | n
O=C(CCNC(=O)N1CC(=O)Nc2ccccc21)NCc1ccc(Cl)cc1 | n | n | x | x | n | x | x
COc1ccc(NC(=O)C[C@H]2C(=O)N(c3ccc(OC)cc3)C[C@@H]2CSC)cc1 | n | n | x | x | n | x | x
CCOc1ccccc1NC(=O)Nc1cccc(NC(C)=O)c1 | n | n | n | n | n | x | x
CCOC(=O)[C@@H](C)NS(=O)(=O)N(Cc1ccccc1)[C@H](C(=O)OC)C(C)C | n | n | n | n | n | x | x
Cc1ccc(/C=N/NC(=O)c2cccs2)cc1[N+](=O)[O-] | n | 8.3 | n | n | n | 102.7 | 41.8
CCN(CC)C(=O)CSc1nc(-c2ccccc2)ccc1C#N | n | n | n | n | n | x | x
O=C(Cc1cccc(C(F)(F)F)c1)Nc1cc(S(=O)(=O)N2CCOCC2)ccc1N1CCCC1 | n | n | n | n | n | x | x
CC1CCCN(C(=O)COc2ccc3c(c2)OCO3)C1 (stereo not given) | n | n | n | n | n | x | x
CCOC(=O)C(=O)C1=C(N2CCOCC2)/C(=C\c2ccc(F)cc2)CC1 | n | 7.6 | n | n | n | n | 9.0
CCOC(=O)CSc1nc(N)c(C#N)cc1C#N | n | 11 | n | n | n | 52 | 30
Cc1ccc(/C=C/C(=O)NC2CCCCCCC2)o1 | n | 10.8 | n | n | n | 99.1 | 48.8
O=C1/C(=C\c2ccc(O)c(O)c2)N=C2CCCCCN12 | n | 9.8 | n | n | n | 74.0 | 18.8
Nc1ccccc1Nc1cc(-c2ccccc2)[nH]n1 | n | 9.3 | x | x | + | 92 | 54
CC(C)C[C@H]1COc2cccc(N3CCC[C@H]3CO)c2S(=O)(=O)N1 | n | x | x | x | n | x | x
N#C/C(=C\c1ccncc1)c1nc2ccccc2[nH]1 | n | 8.8 | x | x | n | 33 | 9.3
CS(=O)(=O)N1N=C(c2ccc(Br)cc2)CC1c1cccs1 (stereo not given) | n | n | n | n | n | x | x
C[C@H]1CN=C(N(C)C)N1CC1CCC(C(C)(C)C)CC1 (stereo not given in full) | n | n | n | n | n | x | x
C=CCN(Cc1ccc(OC)c(OC)c1)C(=O)c1cc2cc(F)ccc2[nH]1 | n | 13 | n | n | n | 27 | 16
Cn1cc(CC(=O)N2CCN(c3ccccc3F)CC2)c2ccccc21 | n | n | n | n | n | x | x
CCN(C[C@H]1N[C@@](CC)(C(=O)OC)[C@H]2C(=O)N(Cc3ccccc3)C(=O)[C@@H]12)C(=O)Nc1ccc(Cl)cc1 | n | 15 | n | x | n | 31 | 14
CCN(C[C@H]1N[C@@](CC)(C(=O)OC)[C@H]2C(=O)N(Cc3ccccc3)C(=O)[C@@H]12)C(=O)Nc1ccc(C)cc1 | n | 14 | n | x | + | 33 | 12
O=C(O)c1ccc(N2C(=O)CC(SC(=Nc3ccccc3)Nc3ccccc3)C2=O)cc1 (stereo not given) | n | n | n | n | n | x | x
O=C(Nc1ccccc1-c1ccccc1)c1cnccn1 | n | 9.0 | n | n | n | 41.3 | 22.1
O=C(C=Cc1ccccn1)c1ccccc1O | n | 8.5 | x | x | n | n | 26.2
SMILES | NR2E3 ag-1 | GAA850 FXN act | T cell modulator | NR2E3 ag-2 | Myeloid diff 2 | GAA30 FXN cntr | FXN GAA850 conf
COc1cccc(C(=O)NN2C(=S)N(c3ccccc3)C(=O)C2CC(N)=O)c1 (stereo not given) | n | 7.8 | n | n | n | 107 | 29
CCc1ccc(Oc2cc(Cl)nc(N)n2)cc1 | n | 7.7 | n | n | n | 103 | 36
S=C(NC12CC3CC(CC(C3)C1)C2)N1CCCC1 | n | 9.4 | n | n | n | 26.6 | 10.8
O=C(c1ccc(Cl)c(S(=O)(=O)NCc2ccco2)c1)N1CCN(c2ccccc2F)CC1 | n | n | n | n | n | x | x
CC(=O)Nc1ccc(NC(=O)c2cc(S(=O)(=O)N3CCCCC3)ccc2N2CCOCC2)cc1 | n | n | x | x | n | x | x
N#C/C(=C\C=C\c1ccccc1[N+](=O)[O-])C(=O)NC1CCCCC1 | n | 14 | n | n | x | n | 18
CCC(=O)N/C(N)=N/c1nc(C)c2cc(C)c(C)cc2n1 | n | n | n | n | n | x | x
CCCCS/C(N)=N/N=C/c1ccccc1O | n | 7.7 | n | n | n | 110 | 28
CC(Nc1cc(N2CCNCC2)ccc1[N+](=O)[O-])c1ccccc1 (stereo not given) | n | 8.5 | n | n | n | n | n
CCN1C(=O)[C@H]2[C@@H](c3ccc(OC)cc3)N[C@]3(CCCN(Cc4ccc(OC)cc4)C3=O)[C@H]2C1=O | n | n | x | x | n | x | x
CCCCN(C(=O)c1cccc(-n2cnnn2)c1)c1c(N)n(CCCC)c(=O)[nH]c1=O | n | n | x | x | n | x | x
OC(COc1ccc(CNCCc2ccccc2F)cc1)CN1CCCCC1 (stereo not given) | n | n | n | n | n | x | x
COc1ccc(/C=C2\SC(=S)N(CCC(=O)Nc3ccccc3C(=O)O)C2=O)cc1 | n | n | n | n | n | x | x
Cc1ccc(NC(=O)C(=O)NCc2ccccn2)cc1 | n | 8.3 | n | n | n | 90 | 38
NS(=O)(=O)c1cccc(NC(=O)CSc2nn(-c3ccccc3)c(=S)s2)c1 | n | n | n | n | n | x | x
O=C(c1ccccc1)c1ccc(N2CCN(C(=O)c3ccc(F)cc3F)CC2)c(F)c1 | n | n | x | x | n | x | x
CCN(CC)S(=O)(=O)c1ccc(N2CCN(CCOc3ccc(OC)cc3)CC2)nc1 | n | n | n | n | n | x | x
CC(=O)c1sc2nsc(SCCN3CCCCC3)c2c1N | n | n | n | n | n | x | x
Cc1ccc(-c2ccc3c(c2)S(=O)(=O)c2ccccc2C3=O)cc1 | x | x | n | n | x | x | x
CCOC(=O)c1nc(S(C)(=O)=O)ncc1Cl | n | 41 | n | n | n | 63 | 73
COc1ccccc1-c1cc(NC=O)c2ncc(-c3ccc(S(C)(=O)=O)cc3)n2c1 | n | n | x | x | n | x | x
O=S1(=O)N=C(N2CCN(Cc3ccc4c(c3)OCO4)CC2)c2ccccc21 | n | n | n | n | n | x | x
Cc1cc(OC(C)C(=O)N(Cc2ccco2)C2CCS(=O)(=O)C2)ccc1Cl (stereo not given) | n | 12 | n | n | n | n | n
